Experimental data from ChEMBL document CHEMBL1125712 (J Med Chem, 1991).
The source made the active and inactive calls. The rule behind the calls is not given here.

Experiments:
[1] = test system: Rattus norvegicus; test: Compound was evaluated for the ED50(chronic) in male Sprague-Dawley rats(n=5) treated with streptozotocin (85 mg/kg intravenously).; details: oral
[2] = Compound was evaluated for the apparent pKa (dioxane/water) in the ratio 1:1; assay type: physicochemical; details: dioxane/water 1:1
[3] = test system: Rattus norvegicus; test: Compound was evaluated in vivo for the inhibition of sorbitol accumulation administered orally at a dose of 5 mg/kg.; assay type: functional; details: route oral
[4] = biological target: T1, Aldo-keto reductase family 1 member B1 (Homo sapiens, UniProt P15121); test: Inhibition of aldose reductase (aldo-keto reductase, AKR1B1) isolated from human placenta.
[5] = Compound was evaluated for the partition coefficient (octanol/pH 7.4 buffer); assay type: physicochemical
Summary of the method: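 Partition measured between n-octanol and pH 7.4 buffer.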

[6] = Partition coefficient (logP); assay type: physicochemical; details: octanol/water
[7] = test system: Rattus norvegicus; test: Compound was evaluated for the ED50(acute) in male Sprague-Dawley rats(n=4) treated with streptozotocin (85 mg/kg intravenously).; assay type: functional
Summary of the method: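 Streptozotocin-diabetic rats (85 mg/kg iv) dosed by oral gavage, aqueous suspension or solution, at 4, 7 and 24 h. Killed at 27 h. […] ED50 from log linear regression.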

[8] = Compound was evaluated for the apparent pKa (dioxane/water) the ratio 2:1; assay type: physicochemical; details: dioxane/water 2:1
[9] = Compound was evaluated for the apparent pKa (dioxane/water)the ratio 2:1; assay type: physicochemical; details: dioxane/water 2:1
[10] = test system: Rattus norvegicus; test: Compound was evaluated in vivo for the inhibition of sorbitol accumulation administered orally at a dose of 5 mg/kg; Not significant; assay type: functional, organism-based; parameters: dose 5 mg/kg
[11] = test system: aldose reductase (Rattus norvegicus); test: In vivo inhibition of sorbitol accumulation in the rat following 10 mg/kg p.o. administration.; details: at 10 mg/kg
[12] = test system: Rattus norvegicus; test: Compound was evaluated for the ED50(chronic) in male Sprague-Dawley rats(n=5) treated with streptozotocin (85 mg/kg intravenously).; details: oral; remark: listed apart in the source
[13] = organism: Homo sapiens; test: Compound was tested for the inhibition of sorbitol accumulation in washed human erythrocytes.; assay type: functional
[14] = biological target: T1, Aldo-keto reductase family 1 member B1; test: Compound was evaluated for its ability to inhibit the aldose reductase isolated from human placentae; Inactive at 10E-4 M
[15] = test system: Rattus norvegicus; test: Compound was evaluated in vivo for the inhibition of sorbitol accumulation administered orally at a dose of 0.25 mg/kg.; assay type: functional; details: route oral
[16] = organism: Rattus norvegicus; test: Compound was tested for the inhibition of sorbitol accumulation in washed rat erythrocytes.
[17] = biological target: T2, Aldo-keto reductase family 1 member B1 (Rattus norvegicus, UniProt P07943); test: Compound was tested for the inhibition of the rat lens aldose reductase using the substrate as glyceraldehyde
[18] = biological target: T2, Aldo-keto reductase family 1 member B1; test: Compound was tested for the inhibition of the rat lens aldose reductase using the substrate as glucose.

Row | Compound | pKa [2] | IC50 [4] | logD [5] | logP [6] | pKa [8] | ED50 [1] | ED50 ([7]; iv) | ED50 [12] | further results
1 | COc1ccc2c(C(=S)N(C)CC(=O)O)cccc2c1C(F)(F)F [TOLRESTAT] |  |  |  |  |  |  |  | 26 mg/kg | IC50 [13]: 15 nM
2 | CN1C(C(=O)Nc2nccs2)=C(O)c2ccccc2S1(=O)=O [SUDOXICAM] |  |  |  |  |  |  |  |  | IC50 [14]: Not Active
3 | O=C1NC(=O)[C@@]2(CCOc3ccc(F)cc32)N1 [SORBINIL] |  |  |  |  |  |  |  | 0.8 mg/kg | inhibition in vivo at 0.25 mg/kg [15]: 40.1%
4 | O=C(O)Cc1nn(Cc2nc3cc(C(F)(F)F)ccc3s2)c(=O)c2ccccc12 [ZOPOLRESTAT] | 5.46 |  | 0.55 | 3.43 | 6.38 | 2 mg/kg | 3.6 mg/kg |  | IC50 [16]: 220 nM; IC50 [17]: 41 nM; IC50 [18]: 10 nM

Further lines, with some results ahead:

Row | pKa [2] | IC50 [4] | logD [5] | logP [6] | pKa [8] | Compound | ED50 [1] | ED50 ([7]; iv) | ED50 [12] | further results
5 | 5.49 | 6.9 nM | -0.3 | 2.42 | 6.35 | O=C(O)Cc1nn(Cc2nc3cc(F)ccc3s2)c(=O)c2ccccc12 | 5.3 mg/kg | 5.3 mg/kg |  | inhibition in vivo at 5 mg/kg [3]: 60%
6 |  | 3.1 nM |  | 3.35 |  | O=C(O)Cc1nn(Cc2nc3cc(Br)ccc3s2)c(=O)c2ccccc12 | 4.9 mg/kg | 5.6 mg/kg |  | pKa [9]: 6.35
7 |  | 110 nM |  |  |  | CC(C)c1ccc2c(CC(=O)O)nn(Cc3nc4ccccc4s3)c(=O)c2c1 |  |  |  | inhibition [10]: inactive
8 | 5.47 | 6.3 nM | 0.05 | 3.01 | 6.38 | O=C(O)Cc1nn(Cc2nc3cc(F)cc(F)c3s2)c(=O)c2ccccc12 |  |  | 4 mg/kg | ED50 ([7]; oral): 3.2 mg/kg; inhibition [11]: 80%
